Where a chain is given by its changes, count along the chain named. Read-outs that look alike come from different tables or passages of the source.
Columns and labels:
CLC-0 E166H mutant = molecular target: T1, CLC-0 E166H mutant (Torpedo marmorata, UniProt P21564, C212S/E166H); type: cell-based; details: read-out: Apparent affinity (K1/2)
T1 sequence (P21564 1-805 E166H/C212S): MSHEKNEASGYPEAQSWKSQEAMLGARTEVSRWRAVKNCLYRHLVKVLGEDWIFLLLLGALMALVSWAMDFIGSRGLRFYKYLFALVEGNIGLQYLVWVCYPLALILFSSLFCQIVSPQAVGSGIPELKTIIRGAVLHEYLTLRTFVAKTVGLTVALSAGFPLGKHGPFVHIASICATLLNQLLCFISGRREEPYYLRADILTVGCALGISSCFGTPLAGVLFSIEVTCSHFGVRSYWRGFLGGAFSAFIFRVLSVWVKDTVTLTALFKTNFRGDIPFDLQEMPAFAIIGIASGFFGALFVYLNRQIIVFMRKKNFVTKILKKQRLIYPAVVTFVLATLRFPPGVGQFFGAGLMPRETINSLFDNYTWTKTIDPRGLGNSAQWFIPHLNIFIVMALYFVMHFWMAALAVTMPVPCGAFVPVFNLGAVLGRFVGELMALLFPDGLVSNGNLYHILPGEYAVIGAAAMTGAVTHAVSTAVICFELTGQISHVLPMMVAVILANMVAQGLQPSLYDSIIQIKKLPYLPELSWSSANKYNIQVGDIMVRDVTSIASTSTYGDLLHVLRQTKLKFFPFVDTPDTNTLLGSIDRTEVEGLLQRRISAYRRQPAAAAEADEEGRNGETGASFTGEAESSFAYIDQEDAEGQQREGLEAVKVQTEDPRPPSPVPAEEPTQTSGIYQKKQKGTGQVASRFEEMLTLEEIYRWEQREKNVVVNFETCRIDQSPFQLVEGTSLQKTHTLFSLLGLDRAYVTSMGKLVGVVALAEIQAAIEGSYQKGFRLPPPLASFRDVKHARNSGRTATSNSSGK
Method in brief: (§1)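 CLC-0 mutants in the C212S background were transfected into HEK293 cells with lipofectamine and recorded 1–3 d later as excised inside-out patches. Both sides held 130 mM NaCl, 5 mM MgCl2, 10 mM HEPES and 1 mM EGTA, pH 7.4. CPA was perfused continuously onto the cytoplasmic face. Steady-state current over the last 10 ms was normalized to bracketing blocker-free controls and fitted to a Langmuir function for K1/2. Values are mean ± SEM of ~4–6 patches.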

CLC-0 E166K mutant = molecular target: T2, CLC-0 E166K mutant (Torpedo marmorata, UniProt P21564, C212S/E166K); type: cell-based; details: for IC50: read-out: Apparent affinity (K1/2)
T2 sequence (P21564 1-805 E166K/C212S): T1 sequence (P21564 1-805 E166H/C212S) with H166K
Method in brief: as §1

| SMILES | IC50 (CLC-0 E166H mutant; −40 mV) | IC50 (CLC-0 E166H mutant; −60 mV) | IC50 (CLC-0 E166H mutant; −80 mV) | IC50 (CLC-0 E166H mutant; −100 mV) | IC50 (CLC-0 E166H mutant; −120 mV) | IC50 (CLC-0 E166H mutant; −140 mV) | IC50 (CLC-0 E166H mutant; −160 mV) | block of current (CLC-0 E166K mutant; 0.3 mM CPA, −160 mV) | IC50 (CLC-0 E166K mutant; −80 mV) | IC50 (CLC-0 E166K mutant; −100 mV) | IC50 (CLC-0 E166K mutant; −120 mV) | IC50 (CLC-0 E166K mutant; −140 mV) | IC50 (CLC-0 E166K mutant; −160 mV) |
| --- | --- | --- | --- | --- | --- | --- | --- | --- | --- | --- | --- | --- | --- |
| O=C(O)COc1ccc(Cl)cc1 [CPA, p-chlorophenoxy acetate] | 12.4 ± 0.52 mM | 5.86 ± 0.26 mM | 2.87 ± 0.15 mM | 1.45 ± 0.11 mM | 0.74 ± 0.08 mM | 0.39 ± 0.05 mM | 0.21 ± 0.04 mM | ~10% | 21.3 ± 0.9 mM | 15.6 ± 0.7 mM | 11.3 ± 0.5 mM | 7.99 ± 0.35 mM | 5.62 ± 0.27 mM |
| CCCCCCCC(=O)O [octanoate] | – | – | 29.5 ± 1.3 mM | 18.4 ± 0.81 mM | 11.5 ± 0.57 mM | 7.02 ± 0.4 mM | 4.57 ± 0.28 mM | – | 29.2 ± 0.53 mM | 21.6 ± 0.54 mM | 15.4 ± 0.5 mM | 10.6 ± 0.45 mM | 7.24 ± 0.33 mM |
